≈ marks a conversion by molar mass, not a printed value.
Tests used:
[1] = tested on: Human immunodeficiency virus 1; assay: Antiviral activity against HIV1 harboring reverse transcriptase F227L/V106A double mutant infected in human MT4 cells assessed as reduction in virus-induced cytopathic effect after 5 days by MTT assay; format: functional, organism-based; conditions: Human immunodeficiency virus 1, MT4, 120 h
[2] = tested on: Human immunodeficiency virus 1; assay: Antiviral activity against wild type HIV1 3B infected in human MT4 cells assessed as reduction in virus-induced cytopathic effect after 5 days by MTT assay; format: functional, organism-based; conditions: Human immunodeficiency virus 1, 3B, MT4, 120 h
[3] = Aqueous solubility of the compound at pH at 2 by HPLC analysis; format: physicochemical; conditions: buffer, pH 2
Procedure, shortened: (§1)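 Aqueous solubility read by HPLC in buffer at pH 2.0, 7.0 or 7.4.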

[4] = tested on: Human immunodeficiency virus 1; assay: Resistance factor, ratio of EC50 for HIV1 harboring reverse transcriptase F227L/V106A double mutant to EC50 for wild type HIV1; format: functional
Procedure, shortened: (§2)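 The resistance factor is the EC50 against the mutant strain divided by the EC50 against wild-type HIV-1. Both were measured in MT-4 cells by MTT read-out of protection from virus-induced cytopathicity.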

[5] = Selectivity ratio of CC50 for human MT4 cells to EC50 for HIV1 harboring reverse transcriptase F227L/V106A double mutant infected in human MT4 cells; format: toxicity, cell-based; conditions: read-out: Ratio CC50/EC50
[6] = tested on: Human immunodeficiency virus 1; assay: Antiviral activity against HIV1 harboring reverse transcriptase Y181C mutant infected in human MT4 cells assessed as reduction in virus-induced cytopathic effect after 5 days by MTT assay; format: functional, organism-based; conditions: Human immunodeficiency virus 1, MT4, 120 h
[7] = Selectivity ratio of CC50 for human MT4 cells to EC50 for HIV1 RES056 infected in human MT4 cells; format: toxicity, cell-based; conditions: read-out: Ratio CC50/EC50
[8] = tested on: Human immunodeficiency virus 1; assay: Resistance factor, ratio of EC50 for HIV1 harboring reverse transcriptase L100I mutant to EC50 for wild type HIV1; format: functional; procedure, shortened: as §2
[9] = Selectivity ratio of CC50 for human MT4 cells to EC50 for HIV1 harboring reverse transcriptase Y181C mutant infected in human MT4 cells; format: toxicity, cell-based; conditions: read-out: Ratio CC50/EC50
[10] = Selectivity ratio of CC50 for human MT4 cells to EC50 for HIV1 harboring reverse transcriptase K103N mutant infected in human MT4 cells; format: toxicity, cell-based; conditions: read-out: Ratio CC50/EC50
[11] = Aqueous solubility of the compound in FASSIF by HPLC analysis; format: physicochemical; conditions: simulated gi fluid
Procedure, shortened: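 Solubility read by HPLC in fasted state simulated intestinal fluid (FaSSIF).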

[12] = tested on: Human immunodeficiency virus 1; assay: Resistance factor, ratio of EC50 for HIV1 harboring reverse transcriptase E138K mutant to EC50 for wild type HIV1; format: functional; procedure, shortened: as §2
[13] = Selectivity ratio of CC50 for human MT4 cells to EC50 for HIV1 harboring reverse transcriptase L100I mutant infected in human MT4 cells; format: toxicity, cell-based; conditions: read-out: Ratio CC50/EC50
[14] = tested on: Human immunodeficiency virus 1; assay: Antiviral activity against HIV1 RES056 infected in human MT4 cells assessed as reduction in virus-induced cytopathic effect after 5 days by MTT assay; format: functional, organism-based; conditions: Human immunodeficiency virus 1, RES056, MT4, 120 h
[15] = Aqueous solubility of the compound at pH at 7 by HPLC analysis; format: physicochemical; conditions: buffer, pH 7; procedure, shortened: as §1
[16] = tested on: Human immunodeficiency virus 1; assay: Antiviral activity against HIV1 harboring reverse transcriptase L100I mutant infected in human MT4 cells assessed as reduction in virus-induced cytopathic effect after 5 days by MTT assay; format: functional, organism-based; conditions: Human immunodeficiency virus 1, MT4, 120 h
[17] = tested on: Human immunodeficiency virus 1; assay: Resistance factor, ratio of EC50 for HIV1 harboring reverse transcriptase K103N mutant to EC50 for wild type HIV1; format: functional; procedure, shortened: as §2
[18] = tested on: Human immunodeficiency virus 1; assay: Antiviral activity against HIV1 harboring reverse transcriptase Y188L mutant infected in human MT4 cells assessed as reduction in virus-induced cytopathic effect after 5 days by MTT assay; format: functional, organism-based; conditions: Human immunodeficiency virus 1, MT4, 120 h
[19] = Selectivity ratio of CC50 for human MT4 cells to EC50 for HIV1 harboring reverse transcriptase E138K mutant infected in human MT4 cells; format: toxicity, cell-based; conditions: read-out: Ratio CC50/EC50
[20] = Selectivity ratio of CC50 for human MT4 cells to EC50 for HIV1 harboring reverse transcriptase Y188L mutant infected in human MT4 cells; format: toxicity, cell-based; conditions: read-out: Ratio CC50/EC50
[21] = molecular target: Human immunodeficiency virus type 1 reverse transcriptase (Human immunodeficiency virus 1, UniProt Q72547); assay: Inhibition of recombinant HIV1 reverse transcriptase using (DIG)-dUTP and biotin-labeled dNTPs as substrate after 1 hr by ELISA
[22] = tested on: Human immunodeficiency virus 1; assay: Antiviral activity against HIV1 harboring reverse transcriptase E138K mutant infected in human MT4 cells assessed as reduction in virus-induced cytopathic effect after 5 days by MTT assay; format: functional, organism-based; conditions: Human immunodeficiency virus 1, MT4, 120 h
[23] = tested on: Human immunodeficiency virus 1; assay: Resistance factor, ratio of EC50 for HIV1 harboring reverse transcriptase Y181C mutant to EC50 for wild type HIV1; format: functional; procedure, shortened: as §2
[24] = tested on: Human immunodeficiency virus 2; assay: Antiviral activity against HIV2 ROD infected in human MT4 cells assessed as reduction in virus-induced cytopathic effect after 5 days by MTT assay; conditions: Human immunodeficiency virus 2, ISOLATE ROD, MT4, 120 h
[25] = Selectivity ratio of CC50 for human MT4 cells to EC50 for HIV1 3B infected in human MT4 cells; format: toxicity, cell-based; conditions: read-out: Ratio CC50/EC50
[26] = tested on: Human immunodeficiency virus 1; assay: Resistance factor, ratio of EC50 for HIV1 harboring reverse transcriptase Y188L mutant to EC50 for wild type HIV1; format: functional; procedure, shortened: as §2
[27] = tested on: MT4; assay: Cytotoxicity against human MT4 cells after 5 days by MTT assay; format: cell-based; conditions: mt4, 120 h
[28] = tested on: Human immunodeficiency virus 1; assay: Antiviral activity against HIV1 harboring reverse transcriptase K103N mutant infected in human MT4 cells assessed as reduction in virus-induced cytopathic effect after 5 days by MTT assay; format: functional, organism-based; conditions: Human immunodeficiency virus 1, MT4, 120 h
[29] = Aqueous solubility of the compound at pH at 7.4 by HPLC analysis; format: physicochemical; conditions: buffer, pH 7.4; procedure, shortened: as §1
[30] = tested on: Human immunodeficiency virus 1; assay: Antiviral activity against HIV1 NL4-3 infected in human TZM-bl cells after 2 days by luciferase-bright glo assay; format: functional, organism-based; conditions: Human immunodeficiency virus 1, NL4-3, TZM-bl, 48 h
[31] = tested on: TZM; assay: Cytotoxicity against human TZM-bl cells after 4 days by XTT assay; format: cell-based; conditions: 96 h
[32] = Selectivity ratio of CC50 for human TZM-bl cells to EC50 for HIV1 NL4-3 infected in human TZM-bl cells; format: toxicity, cell-based; conditions: read-out: Ratio CC50/EC50
Procedure, shortened: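 The selectivity index is CC50/EC50 in TZM-bl cells against NL4-3. […] The highest concentration tested was 125 ng/mL.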

Cc1cc(C#N)cc(C)c1Oc1nc(NC2CCN(Cc3ccc(S(N)(=O)=O)cc3)CC2)nc2c1SCC2
EC50 [1]: 0.0137 µM | EC50 [2]: 0.0043 µM | solubility [3]: 192 µg/mL (≈ 349 µM) | Ratio EC50 [4]: 2.9 | selectivity ratio [5]: 1220 | EC50 [6]: 0.008 µM | selectivity ratio [7]: 692 | Ratio EC50 [8]: 1.2 | selectivity ratio [9]: 2070 | selectivity ratio [10]: 2840 | solubility [11]: 10 µg/mL (≈ 18.2 µM) | Ratio EC50 [12]: 2.7 | selectivity ratio [13]: 2880 | EC50 [14]: 0.0288 µM | solubility [15]: 8.26 µg/mL (≈ 15 µM) | EC50 [16]: 0.0058 µM | Ratio EC50 [17]: 1.3 | EC50 [18]: 0.0101 µM | selectivity ratio [19]: 1300 | selectivity ratio [20]: 1640 | IC50 [21]: 0.074 µM | EC50 [22]: 0.0128 µM | Ratio EC50 [23]: 1.7 | EC50 [24]: 6.55 µM | selectivity ratio [25]: 4580 | Ratio EC50 [26]: 2.2 | CC50 [27]: 19.9 µM | EC50 [28]: 0.0059 µM | solubility [29]: 2.54 µg/mL (≈ 4.61 µM)

Cc1cc(C#N)cc(C)c1Oc1nc(NC2CCN(Cc3cccc(C(N)=O)c3)CC2)nc2c1CCCC2
EC50 [2]: 0.0065 µM | selectivity ratio [7]: 50 | EC50 [14]: 3.15 µM | IC50 [21]: 0.101 µM | EC50 [24]: > 158 µM | selectivity ratio [25]: 24400 | CC50 [27]: 158 µM

Cc1cc(C#N)cc(C)c1Oc1nc(NC2CCN(Cc3ccc(S(N)(=O)=O)cc3)CC2)nc2ccsc12
solubility [3]: 190 µg/mL (≈ 346 µM) | EC50 [30]: 0.00116 µM | solubility [11]: 1.24 µg/mL (≈ 2.26 µM) | CC50 [31]: > 0.227 µM | solubility [15]: 0.05 µg/mL (≈ 0.0911 µM) | selectivity ratio [32]: 196 | solubility [29]: < 1 µg/mL

Cc1cc(C#N)cc(C)c1Oc1nc(NC2CCN(Cc3ccc([N+](=O)[O-])cc3)CC2)nc2c1CCC2
EC50 [2]: 0.0145 µM | selectivity ratio [7]: 9 | EC50 [14]: 0.941 µM | IC50 [21]: 0.241 µM | EC50 [24]: > 8.73 µM | selectivity ratio [25]: 599 | CC50 [27]: 8.73 µM

Cc1cc(C#N)cc(C)c1Oc1nc(NC2CCN(Cc3cccc(C(N)=O)c3)CC2)nc2c1CCC2
EC50 [2]: 0.002 µM | selectivity ratio [7]: 9 | EC50 [14]: 26.8 µM | IC50 [21]: 0.241 µM | EC50 [24]: > 205 µM | selectivity ratio [25]: 124000 | CC50 [27]: 205 µM

Cc1cc(C#N)cc(C)c1Oc1nc(NC2CCN(Cc3ccc(S(C)(=O)=O)cc3)CC2)nc2c1CSC2
EC50 [2]: 0.0038 µM | selectivity ratio [7]: 259 | EC50 [14]: 0.17 µM | IC50 [21]: 0.091 µM | EC50 [24]: ≥ 22.7 µM | selectivity ratio [25]: 11700 | CC50 [27]: 45.3 µM

Cc1cc(C#N)cc(C)c1Oc1nc(NC2CCN(Cc3ccc(S(C)(=O)=O)cc3)CC2)nc2c1CCC2
EC50 [2]: 0.0049 µM | selectivity ratio [7]: 40 | EC50 [14]: 0.187 µM | IC50 [21]: 0.157 µM | EC50 [24]: 41.8 µM | selectivity ratio [25]: 1500 | CC50 [27]: 7.45 µM

Cc1cc(C#N)cc(C)c1Oc1nc(NC2CCN(Cc3ccc(S(N)(=O)=O)cc3)CC2)nc2c1SCCC2
EC50 [1]: 0.0223 µM | EC50 [2]: 0.0027 µM | Ratio EC50 [4]: 8.3 | EC50 [6]: 0.0104 µM | Ratio EC50 [8]: 4.7 | Ratio EC50 [12]: 3.1 | EC50 [14]: 0.0406 µM | EC50 [16]: 0.0129 µM | Ratio EC50 [17]: 1.9 | EC50 [18]: 0.008 µM | EC50 [22]: 0.0085 µM | Ratio EC50 [23]: 3.8 | EC50 [24]: > 148 µM | Ratio EC50 [26]: 3 | CC50 [27]: ≥ 148 µM | EC50 [28]: 0.0052 µM

From ChEMBL document CHEMBL4368909, “Identification of Dihydrofuro[3,4- d]pyrimidine Derivatives as Novel HIV-1 Non-Nucleoside Reverse Transcriptase Inhibitors with Promising Antiviral Activities and Desirable Physicochemical Properties” (J Med Chem, 2019)
